Active and inactive are the calls of the source. The calls are words filed in the database; no cut-off is given here.
Assays:
HL-60 [1] = test: Induction of cell cycle arrest at G2/M phase in human HL60 cells assessed as decrease in cyclin B1 expression at 0.1 to 1.0 uM after 24 hrs by Western blot analysis; type: functional, cell-based
Summary of the method: (§1)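 HL-60 cells at 2 × 10⁵/mL were exposed to the indicated concentrations for 24 h, washed in PBS and lysed for total protein. Immunoblots used HRP-linked secondary antibodies with ECL detection. Cyclin B1, CDK1, caspase-3 (17 kDa active form) and PARP (85 kDa fragment) were quantified and normalised to β-actin.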

A549 = test: Anticancer activity against human A549 cells after 48 hrs by MTT assay; type: functional; settings: A549, 48 h
NCI-H322M = test: Anticancer activity against human NCI-H322M cells after 48 hrs by MTT assay; type: functional
NCI-H522 = test: Anticancer activity against human NCI-H522 cells after 48 hrs by MTT assay; type: functional; settings: NCI-H522, 48 h
KM12 = test: Anticancer activity against human KM12 cells after 48 hrs by MTT assay; type: functional; settings: KM12, 48 h
SF-268 = test: Anticancer activity against human SF268 cells after 48 hrs by MTT assay; type: functional; settings: SF-268, 48 h
SF-295 = test: Anticancer activity against human SF295 cells after 48 hrs by MTT assay; type: functional; settings: SF-295, 48 h
SNB-19 = test: Anticancer activity against human SNB19 cells after 48 hrs by MTT assay; type: functional; settings: SNB-19, 48 h
SNB-75 = test: Anticancer activity against human SNB75 cells after 48 hrs by MTT assay; type: functional; settings: SNB-75, 48 h
LOX IMVI = test: Anticancer activity against human LOXIMVI cells after 48 hrs by MTT assay; type: functional
MDA-MB-435 = test: Anticancer activity against human MDA-MB-435 cells after 48 hrs by MTT assay; type: functional; settings: MDA-MB-435, 48 h
SK-MEL-2 = test: Anticancer activity against human SK-MEL-2 cells after 48 hrs by MTT assay; type: functional; settings: SK-MEL-2, 48 h
SK-MEL-28 = test: Anticancer activity against human SK-MEL-28 cells after 48 hrs by MTT assay; type: functional; settings: SK-MEL-28, 48 h
UACC-62 = test: Anticancer activity against human UACC62 cells after 48 hrs by MTT assay; type: functional; settings: UACC-62, 48 h
OVCAR-3 = test: Anticancer activity against human OVCAR3 cells after 48 hrs by MTT assay; type: functional; settings: OVCAR-3, 48 h
OVCAR-8 = test: Anticancer activity against human OVCAR8 cells after 48 hrs by MTT assay; type: functional; settings: OVCAR-8, 48 h
NCI/ADR-RES = test: Anticancer activity against human NCI/ADR-RES cells after 48 hrs by MTT assay; type: functional
786-0 = test: Anticancer activity against human 786-0 cells after 48 hrs by MTT assay; type: functional; settings: 786-0, 48 h
A498 = test: Anticancer activity against human A498 cells after 48 hrs by MTT assay; type: functional; settings: A498, 48 h
ACHN = test: Anticancer activity against human ACHN cells after 48 hrs by MTT assay; type: functional
CAKI-1 = test: Anticancer activity against human Caki1 cells after 48 hrs by MTT assay; type: functional; settings: CAKI-1, 48 h
RXF 393 = test: Anticancer activity against human RXF393 cells after 48 hrs by MTT assay; type: functional; settings: RXF 393, 48 h
SN12C = test: Anticancer activity against human SN12C cells after 48 hrs by MTT assay; type: functional
MCF7 = test: Anticancer activity against human MCF7 cells after 48 hrs by MTT assay; type: functional; settings: MCF7, 48 h
HL-60 [2] = test: Induction of apoptosis in human HL60 cells assessed as caspase-3 activation at 0.1 to 1.0 uM after 24 hrs by Western blot analysis; type: functional, cell-based; summary of the method: as §1
HL-60 [3] = test: Induction of apoptosis in human HL60 cells assessed as PARP cleavage at 0.1 to 1.0 uM after 24 hrs by Western blot analysis; type: functional, cell-based; summary of the method: as §1
MDA-MB-468 = test: Anticancer activity against human MDA-MB-468 cells after 48 hrs by MTT assay; type: functional; settings: MDA-MB-468, 48 h
HL-60 [4] = test: Induction of apoptosis in human HL60 cells assessed as cell shrinkage at 1 uM after 24 hrs; type: functional, cell-based
Summary of the method: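 HL-60 cells were exposed to 1 μM for 24 h. Apoptotic morphology, scored as cell shrinkage and apoptotic bodies, was examined by microscopy at 200×.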

HL-60 [5] = test: Cell cycle arrest in human HL60 assessed as cell accumulation in G0/G1 phase at 1 uM after 24 hrs by propidium iodide staining-based flow cytometric analysis; type: functional
Summary of the method: (§2)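 HL-60 cells were preincubated for 3 h with or without the pan-caspase inhibitor z-VAD-fmk, then co-exposed to compound at 1 μM for 24 h. Cells were washed in PBS and fixed overnight in ice-cold 70% ethanol at −20 °C. They were stained for 30 min in the dark with propidium iodide 4 μg/mL, 0.1 mg/ml RNase and 1% Triton X-100. DNA content was read on a FACScan flow cytometer.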

HL-60 [6] = test: Cell cycle arrest in human HL60 assessed as cell accumulation in S phase at 1 uM after 24 hrs by propidium iodide staining-based flow cytometric analysis; type: functional; summary of the method: as §2
[7] = read-out: pLC50 (the source's name) (converted)

Cc1ccc(-c2cc(=O)c3cc4c(cc3[nH]2)OCO4)[se]1
Activity (HL-60 [1]): Active
GI50 (A549): 245 nM
CC50 (A549; [7]): > 100000 nM
TGI (A549; read-out: pTGI (converted)): 646 nM
GI50 (NCI-H322M): > 100000 nM
CC50 (NCI-H322M; [7]): > 100000 nM
TGI (NCI-H322M; read-out: pTGI): > 100000 nM
GI50 (NCI-H522): 288 nM
CC50 (NCI-H522; [7]): > 100000 nM
TGI (NCI-H522; read-out: pTGI (converted)): 537 nM
GI50 (KM12): 263 nM
CC50 (KM12; [7]): > 100000 nM
TGI (KM12; read-out: pTGI): > 100000 nM
GI50 (SF-268): 513 nM
CC50 (SF-268; [7]): > 100000 nM
TGI (SF-268; read-out: pTGI): > 100000 nM
GI50 (SF-295): 347 nM
CC50 (SF-295; [7]): > 100000 nM
TGI (SF-295; read-out: pTGI): > 100000 nM
GI50 (SNB-19): 389 nM
CC50 (SNB-19; [7]): > 100000 nM
TGI (SNB-19; read-out: pTGI): > 100000 nM
GI50 (SNB-75): 275 nM
CC50 (SNB-75; [7]): > 100000 nM
TGI (SNB-75; read-out: pTGI): > 100000 nM
GI50 (LOX IMVI): 646 nM
CC50 (LOX IMVI; [7]): > 100000 nM
TGI (LOX IMVI; read-out: pTGI): > 100000 nM
GI50 (MDA-MB-435): 52.5 nM
CC50 (MDA-MB-435; [7]): > 100000 nM
TGI (MDA-MB-435; read-out: pTGI (converted)): 427 nM
GI50 (SK-MEL-2): 110 nM
CC50 (SK-MEL-2; [7]): > 100000 nM
TGI (SK-MEL-2; read-out: pTGI (converted)): 525 nM
GI50 (SK-MEL-28): 794 nM
CC50 (SK-MEL-28; [7]): > 100000 nM
TGI (SK-MEL-28; read-out: pTGI): > 100000 nM
GI50 (UACC-62): 398 nM
CC50 (UACC-62; [7]): > 100000 nM
TGI (UACC-62; read-out: pTGI): > 100000 nM
GI50 (OVCAR-3): 240 nM
TGI (OVCAR-3; read-out: pTGI (converted)): 457 nM
GI50 (OVCAR-8): 339 nM
CC50 (OVCAR-8; [7]): > 100000 nM
TGI (OVCAR-8; read-out: pTGI): > 100000 nM
GI50 (NCI/ADR-RES): 316 nM
CC50 (NCI/ADR-RES; [7]): > 100000 nM
TGI (NCI/ADR-RES; read-out: pTGI): > 100000 nM
GI50 (786-0): 427 nM
CC50 (786-0; [7]): > 100000 nM
TGI (786-0; read-out: pTGI): > 100000 nM
GI50 (A498): 372 nM
CC50 (A498; [7]): > 100000 nM
TGI (A498; read-out: pTGI): > 100000 nM
GI50 (ACHN): 759 nM
CC50 (ACHN; [7]): > 100000 nM
TGI (ACHN; read-out: pTGI): > 100000 nM
GI50 (CAKI-1): 1820 nM
CC50 (CAKI-1; [7]): > 100000 nM
TGI (CAKI-1; read-out: pTGI): > 100000 nM
GI50 (RXF 393): 229 nM
CC50 (RXF 393; [7]): > 100000 nM
TGI (RXF 393; read-out: pTGI (converted)): 589 nM
GI50 (SN12C): 603 nM
CC50 (SN12C; [7]): > 100000 nM
TGI (SN12C; read-out: pTGI): > 100000 nM
GI50 (MCF7): 324 nM
CC50 (MCF7; [7]): > 100000 nM
TGI (MCF7; read-out: pTGI): > 100000 nM
Activity (HL-60 [2]): Active
Activity (HL-60 [3]): Active
GI50 (MDA-MB-468): 562 nM
CC50 (MDA-MB-468; [7]): > 100000 nM
TGI (MDA-MB-468; read-out: pTGI): > 100000 nM
Activity (HL-60 [4]): Active
Activity (HL-60 [5]): 14.3%
Activity (HL-60 [6]): 41.6%

Reference: ChEMBL document CHEMBL1909500, “Synthesis and in vitro anticancer activity of 6,7-methylenedioxy (or 5-hydroxy-6-methoxy)-2-(substituted selenophenyl)quinolin-4-one analogs” (Eur J Med Chem, 2011)
